Source: PubChem BioAssay (several laboratories)
Only some compounds are listed: those with a hit (about 2.2% of all), similar ones and a draw of the others.
PvdQ inh – blocks Pseudomonas aeruginosa PvdQ acylase activity; purified PvdQ acylase, fluorescence plate reader; inhibition, % at 10 µM; hit rate 0.063% among 340,000; AID 488965; in the data active means inhibition above about 30%, passing the limit was not always enough
PHOSPHO1 inh – inhibitors of human PHOSPHO1 phosphatase; Q8TCT1; recombinant PHOSPHO1, absorbance phosphatase assay; inhibition, % at 13.3 µM; hit rate 1.1% among 290,000; in the data active means inhibition above about 60%
Target sequence (Q8TCT1 whole entry, looked up): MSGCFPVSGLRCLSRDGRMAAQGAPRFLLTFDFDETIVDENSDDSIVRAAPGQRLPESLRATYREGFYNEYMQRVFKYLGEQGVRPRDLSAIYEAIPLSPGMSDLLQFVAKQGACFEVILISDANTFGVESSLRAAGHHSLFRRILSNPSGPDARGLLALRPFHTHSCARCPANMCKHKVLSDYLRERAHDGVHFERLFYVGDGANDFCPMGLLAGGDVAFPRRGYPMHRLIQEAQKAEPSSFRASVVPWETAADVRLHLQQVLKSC
Yeast superoxide – yeast age-related superoxide inhibition as caloric restriction mimetic. AID 2690. superoxide response (% of plate mean), % at 10 µM. hit rate 0.18% among 330,000. S. cerevisiae aged cells, superoxide DHE fluorescence; active compounds read low;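 active means superoxide response under a set limit, about three screen SD below normal, cut at about 65% in these data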;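 further: yeast aged for seven days with compound at 30 °C before DHE staining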
VIM-2 inhibitor – blocks Pseudomonas aeruginosa VIM-2 metallo-beta-lactamase; purified VIM-2, nitrocefin hydrolysis, epi-absorbance fluorescence; inhibition, % at 5.6 µM; hit rate 0.89% among 290,000; AID 1527;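 active means inhibition above the mean of all tested compounds plus 3 SD, cutoff set per screening run, cut at about 7.5% in these data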;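 further: red hydrolysis product quenches plate fluorescence so inhibitors raise well fluorescence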
IMP-1 inh – blocks Pseudomonas aeruginosa IMP-1 metallo-beta-lactamase. purified IMP-1, nitrocefin hydrolysis, epi-absorbance fluorescence. inhibition, % at 5.6 µM. hit rate 0.45% among 290,000. AID 1556;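 active means inhibition above the mean plus 3 SD of all compounds in the same screening run, cut at about 4.5% in these data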
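Test system: recombinant IMP-1 enzyme, purified / Medium: HEPES buffer pH 7.1 with ZnSO4 and Brij 35 / Doses: single dose, 5.6 µM / Times: 25 °C, 15 min preincubation, 25 min reaction / Detection: Epi-absorbance via hydrolysed-nitrocefin quenching of white-plate fluorescence, 480/530 nm, EDTA stop / Evaluation: percent inhibition from optical density relative to buffer-blank wells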
Hits are given with their value.

`CC(=O)N1CCN(C(=S)c2ccc(-c3ccc(Cl)cc3)o2)CC1` gave PvdQ inh inactive, PHOSPHO1 inh 73.5, Yeast superoxide inactive, VIM-2 inhibitor inactive and IMP-1 inh inactive.
Screening CCOC(=O)C(CC)Sc1nnc2c3cc(C)ccc3n(C)c2n1 (stereo not drawn) returned PvdQ inh inactive, PHOSPHO1 inh inactive, Yeast superoxide inactive, VIM-2 inhibitor 9.4 and IMP-1 inh inactive.
COCc1n[nH]c(=S)n1-c1ccccc1 was read as PvdQ inh inactive, PHOSPHO1 inh 64, Yeast superoxide inactive, VIM-2 inhibitor inactive and IMP-1 inh inactive.
`O=C(COC(=O)CCN1C(=O)/C(=C\C=C\c2ccccc2)SC1=S)Nc1ccc(Br)cc1` gave PvdQ inh inactive, PHOSPHO1 inh inactive, Yeast superoxide inactive, VIM-2 inhibitor inactive and IMP-1 inh 5.5.
`Cn1c(N)c(C(=O)COC(=O)Cc2cccc(C(F)(F)F)c2)c(=O)n(C)c1=O` gave PvdQ inh inactive and Yeast superoxide inactive.
`CCc1nnc(NC(=O)CCC(=O)N2CCN(S(=O)(=O)c3cc(Cl)ccc3OC)CC2)s1` gave PvdQ inh inactive, PHOSPHO1 inh 70, Yeast superoxide inactive, VIM-2 inhibitor inactive and IMP-1 inh inactive.
Screening COc1ccc(OC)c(NC(=O)C(C)OC(=O)c2cc3ccccc3[nH]2)c1 (stereo not drawn) returned PvdQ inh inactive.
Screening COc1cccc(/C=N/NC(=O)CC2C(=O)NN=C2C)c1OC (stereo not drawn) returned PvdQ inh inactive, PHOSPHO1 inh inactive, Yeast superoxide inactive, VIM-2 inhibitor inactive and IMP-1 inh inactive.
`CC(C)NC(=O)c1ccc2c(c1)N(Cc1ccccc1)C(=O)C(C)(C)O2` gave PvdQ inh inactive, PHOSPHO1 inh inactive, Yeast superoxide inactive, VIM-2 inhibitor inactive and IMP-1 inh inactive.
CCCN(CC(=O)Nc1ccccc1OC)C(=O)c1ccc(=O)[nH]c1 was read as PvdQ inh inactive, PHOSPHO1 inh inactive, Yeast superoxide inactive, VIM-2 inhibitor inactive and IMP-1 inh inactive.
For CCN(c1ccc2c(c1)OCO2)S(=O)(=O)c1cc(Br)cc2c1N(C(C)=O)CC2 the results were PvdQ inh inactive, PHOSPHO1 inh inactive, Yeast superoxide inactive, VIM-2 inhibitor inactive and IMP-1 inh 7.4.
For COc1ccc(-c2nnc3ccc(SC(C(C)=O)C(C)=O)nn23)cc1OC the results were PvdQ inh inactive, PHOSPHO1 inh 106.0, Yeast superoxide inactive, VIM-2 inhibitor inactive and IMP-1 inh inactive.
N#Cc1c(SCc2ccccc2)sc(C(=O)c2ccccc2)c1N was read as PvdQ inh inactive, PHOSPHO1 inh 73.0, Yeast superoxide inactive, VIM-2 inhibitor inactive and IMP-1 inh inactive.
Screening COC(=O)c1cc(S(=O)(=O)N(Cc2ccccc2)C(C)(C)C)c[nH]1 returned PvdQ inh inactive, PHOSPHO1 inh inactive, Yeast superoxide inactive, VIM-2 inhibitor inactive and IMP-1 inh inactive.
`CCCNC(=S)Nc1ccc(S(N)(=O)=O)cc1` gave PvdQ inh inactive, PHOSPHO1 inh inactive, Yeast superoxide inactive, VIM-2 inhibitor inactive and IMP-1 inh inactive.
For O=C(NCCC(=O)N1CCC2(CC1)NCCc1[nH]cnc12)c1cccc(Br)c1 the results were PvdQ inh inactive, PHOSPHO1 inh inactive, Yeast superoxide inactive, VIM-2 inhibitor inactive and IMP-1 inh inactive.
`COc1ccc(-c2nnc(SCc3csc(N)n3)n2C)cc1` gave PvdQ inh inactive, PHOSPHO1 inh 73.4, Yeast superoxide inactive, VIM-2 inhibitor inactive and IMP-1 inh inactive.
COc1ccc(N=C2NN=C(c3ccc4c(c3)OCCO4)CS2)cc1 was read as PvdQ inh inactive, PHOSPHO1 inh 98, Yeast superoxide inactive, VIM-2 inhibitor inactive and IMP-1 inh inactive.
For CCCN(C(=S)Nc1ccccc1)C1CCS(=O)(=O)C1 (stereo not drawn) the results were PvdQ inh inactive, PHOSPHO1 inh inactive, Yeast superoxide inactive, VIM-2 inhibitor inactive and IMP-1 inh inactive.
Screening c1ccc(Nc2c3c(nc4ccccc24)CCC3)cc1 returned PvdQ inh inactive, PHOSPHO1 inh inactive, Yeast superoxide inactive, VIM-2 inhibitor inactive and IMP-1 inh inactive.
CCOC(=O)C1CCN(C(=O)CCn2c(=O)c3cccn3c3cccnc32)CC1 was read as PvdQ inh inactive, PHOSPHO1 inh inactive, Yeast superoxide inactive, VIM-2 inhibitor inactive and IMP-1 inh inactive.
`COC(=O)Nc1sc2c(c1C(=O)NC1CC1)CCCCCC2` gave PvdQ inh inactive, PHOSPHO1 inh 88.0, Yeast superoxide inactive, VIM-2 inhibitor inactive and IMP-1 inh inactive.
`N#Cc1c(SCc2cccc(Cl)c2)sc(C(=O)c2ccccc2)c1N` gave PvdQ inh inactive, PHOSPHO1 inh 61.9, Yeast superoxide inactive, VIM-2 inhibitor inactive and IMP-1 inh inactive.
